Data taken from ChEMBL document CHEMBL4622915, “Design and synthesis of C-12 dithiocarbamate andrographolide analogues as an anticancer agent” (Bioorg Med Chem Lett, 2020).
pIC50: −log10 of the molar value.

Experiments:
Type in all cases: functional, cell-based
[1] = Anticancer activity against rat ASK cells assessed as reduction in cell viability measured after 72 hrs by SRB assay
Outline: (§1)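 Adherent cells seeded at 10^4 cells/well and exposed 72 h to compound at 0.1–50 μM, dissolved in DMSO (less than 0.05%). Ellipticine served as positive control. Afterwards cells washed, fixed with TCA, stained with 0.4% SRB in 1% acetic acid. Bound dye extracted and OD read at 515 nm; IC50 derived.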

[2] = Anticancer activity against human KKU055 cells assessed as reduction in cell viability measured after 72 hrs by SRB assay; outline: as §1
MCF7 = assay: Anticancer activity against human MCF7 cells assessed as reduction in cell viability measured after 72 hrs by SRB assay; settings: MCF7, 72 h; outline: as §1
HuCC-A1 = assay: Anticancer activity against human HuCCa1 cells assessed as reduction in cell viability measured after 72 hrs by SRB assay; settings: HuCC-A1, 72 h; outline: as §1
P388 = assay: Anticancer activity against mouse P388 cells assessed as reduction in cell viability measured after 48 hrs by SRB assay; settings: P388, 48 h
Outline: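 Suspension cells seeded at 10^4 cells/well and exposed 48 h to compound at 0.1–50 μM, dissolved in DMSO (less than 0.05%). Ellipticine served as positive control. Then washed, TCA-fixed, stained with 0.4% SRB in 1% acetic acid. Protein-bound dye extracted and absorbance read at 515 nm; IC50 taken.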

A549 = assay: Anticancer activity against human A549 cells assessed as reduction in cell viability measured after 72 hrs by SRB assay; settings: A549, 72 h; outline: as §1
HT-29 = assay: Anticancer activity against human HT-29 cells assessed as reduction in cell viability measured after 72 hrs by SRB assay; settings: HT-29, 72 h; outline: as §1
[3] = Anticancer activity against human KKU-M213 cells assessed as reduction in cell viability measured after 72 hrs by SRB assay; settings: KKU-M213, 72 h; outline: as §1
KB = assay: Anticancer activity against human KB cells assessed as reduction in cell viability measured after 72 hrs by SRB assay; outline: as §1

| Structure (SMILES) | pIC50 [1] | pIC50 [2] | pIC50 (MCF7) | pIC50 (HuCC-A1) | pIC50 (P388) | pIC50 (A549) | pIC50 (HT-29) | pIC50 [3] | pIC50 (KB) |
| --- | --- | --- | --- | --- | --- | --- | --- | --- | --- |
| C=C1CC[C@@H]2[C@](C)(COC(C)=O)[C@H](OC(C)=O)CC[C@@]2(C)[C@@H]1C/C=C1/C(=O)OC[C@H]1OC(C)=O | 4.65 | 5.30 | 5.10 | 4.70 | 5.18 | < 4.30 | 4.66 | 4.83 | 4.55 |
| C=C1CC[C@@H]2[C@](C)(COC(C)=O)[C@H](OC(C)=O)CC[C@@]2(C)[C@@H]1C[C@H](SC(=S)N1CCc2ccccc2C1)C1=CCOC1=O | 4.70 | 5.26 | 5.40 | 5.14 | 5.36 | 4.60 | 5.15 | 5.25 | 4.60 |
| C=C1CC[C@@H]2[C@](C)(COC(C)=O)[C@H](OC(C)=O)CC[C@@]2(C)[C@@H]1C[C@H](SC(=S)N1CCC(Cc2ccccc2)CC1)C1=CCOC1=O | 4.54 | 5.19 | 5.26 | 4.71 | 5.31 | 4.54 | 4.82 | 5.17 | 4.47 |
| C=C1CC[C@@H]2[C@](C)(COC(C)=O)[C@H](OC(C)=O)CC[C@@]2(C)[C@@H]1C[C@H](SC(=S)N1CCN(C(c2ccc(F)cc2)c2ccc(F)cc2)CC1)C1=CCOC1=O | < 4.30 | 4.55 | 4.62 | < 4.30 | 4.85 | < 4.30 | < 4.30 | 4.54 | 4.37 |
| C=C1CC[C@@H]2[C@](C)(COC(C)=O)[C@H](OC(C)=O)CC[C@@]2(C)[C@@H]1C[C@H](SC(=S)N1CCN(c2ccc(O)cc2)CC1)C1=CCOC1=O | 5.32 | 5.28 | 5.59 | 5.31 | 5.24 | 4.66 | 5.31 | 5.31 | 5.22 |
| C=C1CC[C@@H]2[C@](C)(COC(C)=O)[C@H](OC(C)=O)CC[C@@]2(C)[C@@H]1C[C@H](SC(=S)N1CCN(Cc2ccc3c(c2)OCO3)CC1)C1=CCOC1=O | 4.83 | 5.01 | 5.25 | 4.94 | 5.34 | 4.53 | 5.10 | 5.12 | 4.67 |
| C=C1CC[C@@H]2[C@](C)(COC(C)=O)[C@H](OC(C)=O)CC[C@@]2(C)[C@@H]1C[C@H](SC(=S)N1CCN(c2ccccc2OC)CC1)C1=CCOC1=O | 4.84 | 5.12 | 5.33 | 5.09 | 5.24 | 4.55 | 5.18 | 5.25 | 4.75 |
| C=C1CC[C@@H]2[C@](C)(COC(C)=O)[C@H](OC(C)=O)CC[C@@]2(C)[C@@H]1C[C@H](SC(=S)N1CCN(c2ccccc2)CC1)C1=CCOC1=O | 4.81 | 5.03 | 5.19 | 5.02 | 5.37 | 4.54 | 5.09 | 5.19 | 4.63 |
| C=C1CC[C@@H]2[C@](C)(COC(C)=O)[C@H](OC(C)=O)CC[C@@]2(C)[C@@H]1C[C@H](SC(=S)N1CCN(C(c2ccccc2)c2ccc(Cl)cc2)CC1)C1=CCOC1=O (stereo partly specified) | < 4.30 | 4.56 | 4.66 | < 4.30 | 4.65 | < 4.30 | < 4.30 | < 4.30 | < 4.30 |
| C=C1CC[C@@H]2[C@](C)(COC(C)=O)[C@H](OC(C)=O)CC[C@@]2(C)[C@@H]1C[C@H](SC(=S)N1CCN(c2ccc(C)cc2)CC1)C1=CCOC1=O | 4.55 | 4.83 | 5.22 | 4.76 | 5.26 | 4.56 | 5.08 | 5.19 | 4.71 |
| C=C1CC[C@@H]2[C@](C)(COC(C)=O)[C@H](OC(C)=O)CC[C@@]2(C)[C@@H]1C[C@H](SC(=S)N1CCOCC1)C1=CCOC1=O | 5.03 | 5.28 | 5.53 | 5.32 | 5.24 | 4.83 | 5.38 | 5.29 | 5.22 |
| C=C1CC[C@@H]2[C@](C)(COC(C)=O)[C@H](OC(C)=O)CC[C@@]2(C)[C@@H]1C[C@H](SC(=S)N(Cc1ccccc1)C(C)C)C1=CCOC1=O | 4.69 | 5.28 | 5.43 | 5.06 | 5.39 | 4.65 | 5.17 | 5.26 | 4.61 |
| C=C1CC[C@@H]2[C@](C)(COC(C)=O)[C@H](OC(C)=O)CC[C@@]2(C)[C@@H]1C[C@H](SC(=S)N(C)Cc1ccccc1)C1=CCOC1=O | 5.16 | 5.87 | 6.23 | 5.06 | 5.66 | 5.16 | 5.21 | 5.32 | 4.60 |
| C=C1CC[C@@H]2[C@](C)(COC(C)=O)[C@H](OC(C)=O)CC[C@@]2(C)[C@@H]1C[C@H](SC(=S)N1CCN(C(c2ccccc2)c2ccccc2)CC1)C1=CCOC1=O | < 4.30 | < 4.30 | 4.37 | < 4.30 | 4.44 | < 4.30 | < 4.30 | < 4.30 | < 4.30 |
| C=C1CC[C@@H]2[C@](C)(COC(C)=O)[C@H](OC(C)=O)CC[C@@]2(C)[C@@H]1C[C@H](SC(=S)N1CCN(Cc2ccc(Cl)cc2)CC1)C1=CCOC1=O | 4.58 | 5.21 | 5.25 | 4.67 | 5.32 | 4.48 | 4.86 | 5.17 | < 4.30 |
| C=C1CC[C@@H]2[C@](C)(COC(C)=O)[C@H](OC(C)=O)CC[C@@]2(C)[C@@H]1C[C@H](SC(=S)N(Cc1ccccc1)Cc1ccccc1)C1=CCOC1=O | 5.14 | 5.22 | 5.32 | 5.12 | 5.31 | 4.64 | 5.18 | 5.25 | 5.06 |
| C=C1CC[C@@H]2[C@](C)(COC(C)=O)[C@H](OC(C)=O)CC[C@@]2(C)[C@@H]1C[C@H](SC(=S)N1CCN(C(=O)C2COc3ccccc3O2)CC1)C1=CCOC1=O (stereo partly specified) | 4.59 | 5.25 | 5.41 | 4.76 | 5.47 | 4.63 | 5.04 | 5.21 | 4.64 |
| C=C1CC[C@@H]2[C@](C)(COC(C)=O)[C@H](OC(C)=O)CC[C@@]2(C)[C@@H]1C[C@H](SC(=S)N1CCN(c2ccccc2F)CC1)C1=CCOC1=O | 5.02 | 5.03 | 5.22 | 5.06 | 5.24 | 4.55 | 5.15 | 5.28 | 4.72 |
| C=C1CC[C@@H]2[C@](C)(COC(C)=O)[C@H](OC(C)=O)CC[C@@]2(C)[C@@H]1C[C@H](SC(=S)N1CCc2ccccc2C1c1ccccc1)C1=CCOC1=O (stereo partly specified) | 4.63 | 5.19 | 5.25 | 5.03 | 5.27 | 4.53 | 5.02 | 5.17 | 4.74 |
| C=C1CC[C@@H]2[C@](C)(COC(C)=O)[C@H](OC(C)=O)CC[C@@]2(C)[C@@H]1C[C@H](SC(=S)N(C)Cc1ccc(F)cc1)C1=CCOC1=O | 4.77 | 5.52 | 6.17 | 5.11 | 5.44 | 4.93 | 5.21 | 5.29 | 4.59 |
| C=C1CC[C@@H]2[C@](C)(COC(C)=O)[C@H](OC(C)=O)CC[C@@]2(C)[C@@H]1C[C@H](SC(=S)N1CCN(c2ncccn2)CC1)C1=CCOC1=O | 5.14 | 5.28 | 6.08 | 5.24 | 5.37 | 4.75 | 5.34 | 5.28 | 5.16 |
| C=C1CC[C@@H]2[C@](C)(COC(C)=O)[C@H](OC(C)=O)CC[C@@]2(C)[C@@H]1C[C@H](SC(=S)N(CC)Cc1ccncc1)C1=CCOC1=O | 4.74 | 5.39 | 5.61 | 5.15 | 5.23 | 5.03 | 5.37 | 5.25 | 4.77 |
| C=C1CC[C@@H]2[C@](C)(CO)[C@H](O)CC[C@@]2(C)[C@@H]1C/C=C1/C(=O)OC[C@H]1O [ANDROGRAPHOLIDE] | 4.46 | 4.75 | 5.07 | 4.63 | 5.19 | 4.49 | 5.05 | 5.03 | 4.50 |
| Cc1c2ccncc2c(C)c2c1[nH]c1ccccc12 [ELLIPTECINE] | 5.66 | 5.61 | 5.75 | 5.61 | 5.75 | 5.65 | 5.67 | 5.74 | 5.72 |
